Measured values published in ChEMBL document CHEMBL1123201, “7-(Trifluoromethyl)-4-aminoquinoline hypotensives: novel peripheral sympatholytics” (J Med Chem, 1986).
Several values for one entry are separate records, joined by “and”; a condition that tells them apart may be missing. Equal values may be shown once.

How the values were obtained:
Rattus norvegicus [1] = assay: Compound was tested for hypotensive activity by measuring the average change in mean arterial blood pressure in mmHg after 4 hr at 50 mg/Kg oral dosing of a conscious rat; format: functional, Artery
Method in brief: (§1)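 Restrained (towel-wrapped, to raise sympathetic tone) conscious female Sprague-Dawley rats with chronic indwelling aortic cannulas exteriorized at the nape; blood pressure recorded directly by transducer before and 4 and 24 h after oral dosing. Compound suspended in carboxymethylcellulose vehicle, 10 mL/kg; doses 50 to 0.05 mg/kg. Two rats averaged per time point; average change ≥5 mmHg taken as significant (p < 0.05).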

Rattus norvegicus [2] = assay: Compound was tested for hypotensive activity by measuring the average change in mean arterial blood pressure in mmHg after 24 hr at 50 mg/Kg oral dosing of a conscious rat; format: functional, Artery; method in brief: as §1
Rattus norvegicus [3] = assay: Hypotensive activity in conscious rat 24 hr after 5 mg/kg p.o. administration.; format: functional; conditions: route oral; method in brief: as §1
Rattus norvegicus [4] = assay: Hypotensive activity in conscious rat 4 hr after 5 mg/kg p.o. administration.; format: functional; conditions: route oral; method in brief: as §1
[5] = Acute toxicity was determined in mice; format: organism-based; conditions: mouse, in vivo
Mus musculus [6] = species: Mus musculus; assay: Lowest dose of compound associated with unacceptable clinical signs.; format: functional
Rattus norvegicus [7] = assay: Compound was tested for hypotensive activity by measuring the average change in mean arterial blood pressure in mmHg after 24 hr at 0.5 mg/Kg oral dosing of a conscious rat; format: functional, Artery; method in brief: as §1
Mus musculus [8] = species: Mus musculus; assay: Lowest dose of compound associated with clinical signs.; format: functional
Rattus norvegicus [9] = assay: Compound was tested for hypotensive activity by measuring the average change in mean arterial blood pressure in mmHg after 4 hr at 0.5 mg/Kg oral dosing of a conscious rat; format: functional, Artery; method in brief: as §1
Mus musculus [10] = species: Mus musculus; assay: Lowest dose of compound associated with clinical signs; NA is Not Acceptable.; format: functional, organism-based
Rattus norvegicus [11] = assay: Compound was tested for hypotensive activity by measuring the average change in mean arterial blood pressure in mmHg after 24 hr at 1 mg/Kg oral dosing of a conscious rat; format: functional, Artery; method in brief: as §1
Rattus norvegicus [12] = assay: Compound was tested for hypotensive activity by measuring the average change in mean arterial blood pressure in mmHg after 4 hr at 1 mg/Kg oral dosing of a conscious rat; format: functional, Artery; method in brief: as §1
Rattus norvegicus [13] = assay: Compound was tested for hypotensive activity by measuring the average change in mean arterial blood pressure in mmHg after 4 hr at 15 mg/Kg oral dosing of a conscious rat; format: functional, Artery; method in brief: as §1
Rattus norvegicus [14] = assay: Compound was tested for hypotensive activity by measuring the average change in mean arterial blood pressure in mmHg after 4 hr at 0.05 mg/Kg oral dosing of a conscious rat; format: functional, Artery; method in brief: as §1
Rattus norvegicus [15] = assay: Compound was tested for hypotensive activity by measuring the average change in mean arterial blood pressure in mmHg after 4 hr at 0.15 mg/Kg oral dosing of a conscious rat; format: functional, Artery; method in brief: as §1
Rattus norvegicus [16] = assay: Compound was tested for hypotensive activity by measuring the average change in mean arterial blood pressure in mmHg after 24 hr at 1.5 mg/Kg oral dosing of a conscious rat; format: functional, Artery; method in brief: as §1
Rattus norvegicus [17] = assay: Compound was tested for hypotensive activity by measuring the average change in mean arterial blood pressure in mmHg after 4 hr at 1.5 mg/Kg oral dosing of a conscious rat; format: functional, Artery; method in brief: as §1
Rattus norvegicus [18] = assay: Compound was tested for hypotensive activity by measuring the average change in mean arterial blood pressure in mmHg after 24 hr at 0.05 mg/Kg oral dosing of a conscious rat; format: functional, Artery; method in brief: as §1
Rattus norvegicus [19] = assay: Compound was tested for hypotensive activity by measuring the average change in mean arterial blood pressure in mmHg after 24 hr at 15 mg/Kg oral dosing of a conscious rat; format: functional, Artery; method in brief: as §1
Rattus norvegicus [20] = assay: Compound was tested for hypotensive activity by measuring the average change in mean arterial blood pressure in mmHg after 24 hr at 0.15 mg/Kg oral dosing of a conscious rat; format: functional, Artery; method in brief: as §1
Rattus norvegicus [21] = assay: Compound was tested for hypotensive activity by measuring the average change in mean arterial blood pressure in mmHg after 24 hr at 150 mg/Kg oral dosing of a conscious rat; format: functional, Artery
Rattus norvegicus [22] = assay: Compound was tested for hypotensive activity by measuring the average change in mean arterial blood pressure in mmHg after 4 hr at 150 mg/Kg oral dosing of a conscious rat; format: functional, Artery

SMILES: Cc1cc(N2CCN(C(=O)c3ccc(Nc4ccnc5cc(C(F)(F)F)ccc45)cc3)CC2)nc(N)n1
- Activity (Rattus norvegicus [1]): -3 mmHg
- Activity (Rattus norvegicus [2]): -4 mmHg

SMILES: CSc1nccc(N2CCN(C(=O)c3ccc(Nc4ccnc5cc(C(F)(F)F)ccc45)cc3)CC2)n1
- Activity (Rattus norvegicus [3]): -16 mmHg
- Activity (Rattus norvegicus [4]): -8 mmHg

SMILES: CS(=O)(=O)c1ccc(N2CCN(C(=O)c3ccc(Nc4ccnc5cc(C(F)(F)F)ccc45)cc3)CC2)cc1
- Activity (Rattus norvegicus [3]): -16 mmHg
- LD50 [5]: 3160 mg/kg
- Activity (Rattus norvegicus [4]): -10 mmHg
- Dose (Mus musculus [6]): 1000 mg/kg
- Activity (Rattus norvegicus [7]): -5 mmHg
- Dose (Mus musculus [8]): 316 mg/kg
- Activity (Rattus norvegicus [9]): -7 mmHg

SMILES: COc1ccc(S(=O)(=O)N2CCN(C(=O)c3ccc(Nc4ccnc5cc(C(F)(F)F)ccc45)cc3)CC2)cc1
- Activity (Rattus norvegicus [3]): -3 mmHg
- Activity (Rattus norvegicus [4]): -6 mmHg

SMILES: Cc1cccc(C2(O)CCN(C(=O)c3ccc(Nc4ccnc5cc(C(F)(F)F)ccc45)cc3)CC2)c1
- Activity (Rattus norvegicus [3]): -4 mmHg
- Activity (Rattus norvegicus [4]): -10 mmHg
- Activity (Rattus norvegicus [7]): -1 mmHg
- Activity (Rattus norvegicus [9]): -4 mmHg

SMILES: COc1ccc(C2=CCN(C(=O)c3ccc(Nc4ccnc5cc(C(F)(F)F)ccc45)cc3)CC2)cc1
- Activity (Rattus norvegicus [3]): -2 mmHg
- Activity (Rattus norvegicus [4]): -6 mmHg

SMILES: COc1ccccc1N1CCN(S(=O)(=O)c2ccc(Nc3ccnc4cc(C(F)(F)F)ccc34)cc2)CC1
- Activity (Rattus norvegicus [3]): -14 mmHg
- Activity (Rattus norvegicus [4]): -1 mmHg

SMILES: O=C(c1ccc(Nc2ccnc3cc(C(F)(F)F)ccc23)cc1)N1CCC(O)(c2ccc(Cl)cc2)CC1
- DOSE (Mus musculus [10]): Not acceptable
- LD50 [5]: 237 mg/kg
- Dose (Mus musculus [6]): <100 mg/kg
- Activity (Rattus norvegicus [7]): -22 mmHg
- Activity (Rattus norvegicus [9]): -19 mmHg

SMILES: Fc1ccc(N2CCN(Cc3ccc(Nc4ccnc5cc(C(F)(F)F)ccc45)cc3)CC2)cc1
- Activity (Rattus norvegicus [1]): -4 mmHg
- Activity (Rattus norvegicus [4]; 5 mg/kg): -7 mmHg and -9 mmHg
- Activity (Rattus norvegicus [2]): -18 mmHg

SMILES: O=C(c1ccc(Nc2ccnc3cc(C(F)(F)F)ccc23)cc1)N1CCN(c2ccc(F)cc2)CC1
- Activity (Rattus norvegicus [11]): 1 mmHg
- Activity (Rattus norvegicus [3]): -10 mmHg
- Activity (Rattus norvegicus [4]): -11 mmHg
- Activity (Rattus norvegicus [12]): -12 mmHg

SMILES: O=C(c1ccc(Nc2ccnc3cc(C(F)(F)F)ccc23)cc1)N1CCN(c2ccccc2)CC1
- Activity (Rattus norvegicus [1]): 4 mmHg
- Activity (Rattus norvegicus [2]): -13 mmHg

SMILES: O=C(c1ccc(Nc2ccnc3cc(C(F)(F)F)ccc23)cc1)N1CCN(S(=O)(=O)c2ccc(F)cc2)CC1 [LOSULAZINE]
- Activity (Rattus norvegicus [13]): -19 mmHg
- Activity (Rattus norvegicus [14]): -6 mmHg
- Activity (Rattus norvegicus [15]): -12 mmHg
- Activity (Rattus norvegicus [16]): -21 mmHg
- LD50 [5]: > 3160 mg/kg
- Activity (Rattus norvegicus [17]): -17 mmHg
- Dose (Mus musculus [6]): >3160 mg/kg
- Activity (Rattus norvegicus [7]): -15 mmHg
- Activity (Rattus norvegicus [18]): -2 mmHg
- Activity (Rattus norvegicus [19]): -25 mmHg
- Dose (Mus musculus [8]): 100 mg/kg
- Activity (Rattus norvegicus [20]): -14 mmHg
- Activity (Rattus norvegicus [9]): -10 mmHg

SMILES: COc1ccc(N2CCN(Cc3ccc(Nc4ccnc5cc(C(F)(F)F)ccc45)cc3)CC2)cc1
- Activity (Rattus norvegicus [1]): 1 mmHg
- Activity (Rattus norvegicus [21]): -16 mmHg
- Activity (Rattus norvegicus [2]): -1 mmHg
- Activity (Rattus norvegicus [22]): -5 mmHg

SMILES: O=C(c1ccc(Nc2ccnc3cc(C(F)(F)F)ccc23)cc1)N1CCC(c2ccccc2)CC1
- Activity (Rattus norvegicus [1]): -4 mmHg
- Activity (Rattus norvegicus [2]): -17 mmHg
